Test results: ChEMBL document CHEMBL1121513, “Separation of potent central and renal dopamine agonist activity in substituted 6-chloro-2,3,4,5-tetrahydro-7,8-dihydroxy-1-phenyl-1H-3-benzazepines” (J Med Chem, 1980)

What was measured:
Rattus norvegicus [1] = organism: Rattus norvegicus; assay: Central dopaminergic activity was determined by testing compound for dopamine agonist activity mediated by adenylase cyclase in rat; type: functional, organism-based
Canis familiaris [2] = assay: Effective Dose (ED15) required to decrease renal vascular resistance by 15% in anesthetized dogs administered intravenously; d = increase in renal resistance were seen; type: functional, organism-based; conditions: Canis lupus familiaris
Procedure, shortened: (§1)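 Anesthetized dogs were surgically prepared for electromagnetic measurement of renal and iliac artery blood flow, carotid blood pressure, and ECG-triggered cardiometer heart rate. Drug was infused into an antecubital vein at cumulative, usually threefold increasing doses, 5 min per level. Renal vascular resistance was calculated as mean arterial pressure divided by mean blood flow, with a […] change needed for significance.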

Rattus norvegicus [3] = assay: Central dopaminergic activity was determined by testing compound for its ability to produce contralateral rotation in lesioned rat after intracerebrally administration; type: functional
Canis familiaris [4] = organism: Canis familiaris; assay: Potency was expressed as the average maximum cumulative dose required to decrease renal vascular resistance by 15%; type: functional, Canis lupus familiaris; procedure, shortened: as §1
Rattus norvegicus [5] = assay: Central dopaminergic activity was determined by testing compound for its ability to produce contralateral rotation in lesioned rat after ip administration; type: functional
Canis familiaris [6] = assay: Effective Dose (ED15) required to decrease renal vascular resistance by 15% in anesthetized dogs administered intravenously; type: functional; conditions: Canis lupus familiaris, iv; procedure, shortened: as §1
[7] = Renal vasodilator activity was measured between ED20, heart rate (HR) test, and ED15 RVR.; type: functional
Procedure, shortened: (§2)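 In anesthetized dogs with electromagnetic renal and iliac blood-flow probes, carotid pressure and ECG-triggered heart rate, drug was given as cumulative iv infusions rising about threefold every 5 min. Resistance was pressure divided by flow. Each ratio divides the dose giving a 30% IVR change, a 20% MABP rise or a 20% HR change by the RVR ED15.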

[8] = Renal vasodilator activity was measured between ED20, measure of mean arterial blood pressure (MABP) test, and ED15 RVR.; type: functional; procedure, shortened: as §2
[9] = Renal vasodilator activity was measured between ED30, measure in iliac vascular resistance (IVR) test, and ED15 RVR; type: functional; procedure, shortened: as §2

EC50 (Rattus norvegicus [1]) | Compound | ED15 (Canis familiaris [2]) | RD500 (Rattus norvegicus [3]) | Average max (Canis familiaris [4]) | RD500 (Rattus norvegicus [5]) | ED15 (Canis familiaris [6]) | Selectivity ratio [7] | Selectivity ratio [8] | Selectivity ratio [9]
500 nM | Oc1ccc(C2CNCCc3cc(O)c(O)cc32)cc1 (configuration not stated) | Significant increases | – | – | – | – | – | – | –
– | Oc1cc2c(c(Cl)c1O)CCNCC2c1ccccc1 (configuration not stated) | – | 0.22 µg/rat | 39% | 300 µg/kg | 3.5 µg/kg | – | – | –
18 nM | Oc1ccc(C2CNCCc3c2cc(O)c(O)c3Cl)cc1 (configuration not stated) [FENOLDOPAM] | – | 0.5 µg/rat | 59% | 10000 µg/kg | 0.3 µg/kg | >6072 | >6072 | > 6070
80 nM | Oc1cc2c(cc1O)C(c1ccccc1)CNCC2 (configuration not stated) [SKF-38393] | – | 0.18 µg/rat | 19% | 700 µg/kg | 31 µg/kg | – | 10 | 15

Compound | EC50 (Rattus norvegicus [1]) | ED15 (Canis familiaris [2]) | RD500 (Rattus norvegicus [3]) | Average max (Canis familiaris [4]) | RD500 (Rattus norvegicus [5]) | ED15 (Canis familiaris [6]) | Selectivity ratio [7] | Selectivity ratio [8] | Selectivity ratio [9]
NCCc1ccc(O)c(O)c1 [DOPAMINE] | 3500 nM | – | – | 36% | – | 2.7 µg/kg | 141 | 113 | 56
